Entries after “also recorded” stand apart in the source; their conditions may differ.
Assays:
[1] = test system: dorsoventral (DV) axis of zebrafish embryos (BMPR-I inhibition); experiment: Zebrafish embryo dorsalization; type: in vivo; details: for Dorsalization (EC100, μM): zebrafish embryos treated from 3-hpf, concentration when 100% of treated embryos are severely dorsalized, at least 20 embryos per condition
[2] = test system: VEGF-stimulated Flk1 phosphorylation; experiment: Western blot, VEGF-stimulated Flk1 phosphorylation in BAEC; type: cell-based, bovine
[3] = test system: intersomitic vessel (ISV) formation in Tg(Fli:EGFP)y1 embryos (VEGFR-2 inhibition); experiment: Zebrafish intersomitic vessel; type: in vivo; details: for Effect on ISV formation (words, no concentration given): ISV visualized at 48-hpf
zebrafish embryos = experiment: Zebrafish embryo nonspecific toxicity; details: for Early lethality at 20 μM: administered at 3-hpf
[4] = target: human platelet-derived growth factor receptor-β (PDGFRβ) (Homo sapiens, UniProt P09619); experiment: In vitro kinase assay PDGFRβ; type: biochemical; details: purified human enzyme, 10 μM ATP
human platelet-derived growth factor receptor-β (PDGFRβ), sequence (P09619 33-1106): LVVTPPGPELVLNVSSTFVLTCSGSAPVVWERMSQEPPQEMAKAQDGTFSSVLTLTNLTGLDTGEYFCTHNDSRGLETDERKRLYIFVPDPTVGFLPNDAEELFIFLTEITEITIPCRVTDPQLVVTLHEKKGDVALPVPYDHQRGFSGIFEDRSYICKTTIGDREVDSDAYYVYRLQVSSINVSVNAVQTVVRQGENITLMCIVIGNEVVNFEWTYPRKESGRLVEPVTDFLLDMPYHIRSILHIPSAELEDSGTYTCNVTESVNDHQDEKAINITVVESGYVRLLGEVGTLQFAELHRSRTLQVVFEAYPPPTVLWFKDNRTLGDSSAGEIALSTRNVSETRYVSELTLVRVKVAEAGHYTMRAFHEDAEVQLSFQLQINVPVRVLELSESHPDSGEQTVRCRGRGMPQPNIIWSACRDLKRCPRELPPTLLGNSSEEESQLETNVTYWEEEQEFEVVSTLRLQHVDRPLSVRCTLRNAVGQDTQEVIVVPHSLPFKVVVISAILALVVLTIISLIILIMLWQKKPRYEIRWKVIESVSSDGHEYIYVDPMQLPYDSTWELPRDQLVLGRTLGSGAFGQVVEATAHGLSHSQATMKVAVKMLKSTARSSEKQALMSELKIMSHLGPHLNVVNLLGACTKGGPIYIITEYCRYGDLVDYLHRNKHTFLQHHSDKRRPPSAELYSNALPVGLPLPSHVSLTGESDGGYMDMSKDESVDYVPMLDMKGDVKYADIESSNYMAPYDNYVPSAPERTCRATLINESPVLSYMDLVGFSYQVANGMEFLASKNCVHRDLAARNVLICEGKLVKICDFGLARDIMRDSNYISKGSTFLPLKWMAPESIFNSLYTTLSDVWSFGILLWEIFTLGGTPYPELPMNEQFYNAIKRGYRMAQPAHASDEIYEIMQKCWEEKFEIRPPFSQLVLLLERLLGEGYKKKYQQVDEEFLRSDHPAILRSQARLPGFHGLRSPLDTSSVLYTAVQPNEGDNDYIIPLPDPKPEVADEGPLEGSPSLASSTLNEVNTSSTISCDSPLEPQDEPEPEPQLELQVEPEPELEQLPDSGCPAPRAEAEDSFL

[5] = target: human AMP-activated protein kinase (AMPK/A1/B1/G1) (Homo sapiens, UniProt Q13131); experiment: In vitro kinase assay AMPK; type: biochemical; details: purified human enzyme, 10 μM ATP
human AMP-activated protein kinase (AMPK/A1/B1/G1), sequence (Q13131 whole entry): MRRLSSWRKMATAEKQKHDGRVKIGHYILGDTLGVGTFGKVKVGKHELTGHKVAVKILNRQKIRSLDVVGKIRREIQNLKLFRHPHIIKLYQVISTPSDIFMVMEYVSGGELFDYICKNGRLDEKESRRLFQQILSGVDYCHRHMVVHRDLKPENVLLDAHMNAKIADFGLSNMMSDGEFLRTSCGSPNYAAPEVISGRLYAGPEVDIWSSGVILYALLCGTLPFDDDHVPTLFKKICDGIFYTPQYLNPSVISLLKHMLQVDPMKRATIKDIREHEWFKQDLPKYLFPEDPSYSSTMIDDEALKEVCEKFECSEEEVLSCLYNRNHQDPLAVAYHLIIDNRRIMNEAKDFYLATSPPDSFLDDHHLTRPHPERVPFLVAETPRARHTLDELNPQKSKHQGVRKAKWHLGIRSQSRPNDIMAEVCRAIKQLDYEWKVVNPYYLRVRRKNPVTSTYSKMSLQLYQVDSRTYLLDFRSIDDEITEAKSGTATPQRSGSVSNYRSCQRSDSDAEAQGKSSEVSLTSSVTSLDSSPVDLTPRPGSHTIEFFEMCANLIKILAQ
human AMP-activated protein kinase (AMPK/A1/B1/G1), sequence (Q9Y478 whole entry partner): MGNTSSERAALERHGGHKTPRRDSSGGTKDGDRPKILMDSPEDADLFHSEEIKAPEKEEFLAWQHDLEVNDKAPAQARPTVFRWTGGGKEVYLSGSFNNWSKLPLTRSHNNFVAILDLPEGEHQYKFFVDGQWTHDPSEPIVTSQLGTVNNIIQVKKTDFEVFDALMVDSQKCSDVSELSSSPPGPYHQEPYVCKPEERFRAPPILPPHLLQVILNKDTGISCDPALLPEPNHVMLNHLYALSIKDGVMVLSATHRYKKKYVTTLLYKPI
human AMP-activated protein kinase (AMPK/A1/B1/G1), sequence (P54619 whole entry partner): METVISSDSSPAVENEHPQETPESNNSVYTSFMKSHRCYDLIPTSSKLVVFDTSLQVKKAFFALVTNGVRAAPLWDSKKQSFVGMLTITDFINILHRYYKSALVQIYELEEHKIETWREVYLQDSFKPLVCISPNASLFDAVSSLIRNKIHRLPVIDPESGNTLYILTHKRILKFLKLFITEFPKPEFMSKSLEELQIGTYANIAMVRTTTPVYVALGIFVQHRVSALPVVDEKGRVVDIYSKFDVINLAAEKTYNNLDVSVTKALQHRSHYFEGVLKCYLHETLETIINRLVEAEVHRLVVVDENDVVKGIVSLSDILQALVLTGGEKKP

[6] = test system: BMP-responsive C2C12BRA cells (Id1 promoter-firefly luciferase reporter), BMP4; experiment: BMP-responsive luciferase reporter assay; type: cell-based; details: read-out: IC50 in BMP-responsive luciferase reporter assay
caALK3 = caALK3 (Homo sapiens, UniProt P36894, Q233D); experiment: BMP reporter subtype analysis, caALK3; type: cell-based
caALK3, sequence (P36894 24-532 Q233D): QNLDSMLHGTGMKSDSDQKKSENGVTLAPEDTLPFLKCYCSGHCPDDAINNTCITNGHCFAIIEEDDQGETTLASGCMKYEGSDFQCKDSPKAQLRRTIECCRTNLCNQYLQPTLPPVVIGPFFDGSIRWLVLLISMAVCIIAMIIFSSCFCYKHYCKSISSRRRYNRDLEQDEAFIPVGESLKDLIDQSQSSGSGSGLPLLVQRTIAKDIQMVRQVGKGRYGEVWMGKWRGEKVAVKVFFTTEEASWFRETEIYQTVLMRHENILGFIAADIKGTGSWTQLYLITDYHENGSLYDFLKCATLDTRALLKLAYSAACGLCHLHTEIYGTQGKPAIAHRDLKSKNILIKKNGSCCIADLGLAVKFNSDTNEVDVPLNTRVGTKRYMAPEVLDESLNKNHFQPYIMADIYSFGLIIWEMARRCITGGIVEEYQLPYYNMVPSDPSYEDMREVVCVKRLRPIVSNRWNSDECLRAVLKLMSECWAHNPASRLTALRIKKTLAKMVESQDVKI

[7] = test system: BMP4-induced Smad 1/5/8 phosphorylation; experiment: Western blot, BMP4-induced Smad1/5/8 phosphorylation in HEK293 cells; type: cell-based; details: BMP4 50 ng/ml
[8] = test system: BMP4-induced p38 MAPK phosphorylation; experiment: Western blot, BMP4-induced p38 MAPK phosphorylation in HEK293 cells; type: cell-based
In short: (§1)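 Confluent HEK293 cells were serum-starved, then pretreated with the test compound or DMSO for 30 min. They were then stimulated for 30 min with Activin-A at 40 ng/ml (p-Smad2) or BMP4 at 50 ng/ml (p-p38 MAPK). Cells were lysed with protease and phosphatase inhibitors, and lysates were run on SDS-PAGE and transferred to PVDF. Phospho-proteins were detected by infrared-dye secondary antibodies.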

[9] = target: human VEGF type-II receptor (KDR/Flk-1/VEGFR2) (Homo sapiens, UniProt P35968); experiment: In vitro kinase assay KDR; type: biochemical
human VEGF type-II receptor (KDR/Flk-1/VEGFR2), sequence (P35968 20-1356): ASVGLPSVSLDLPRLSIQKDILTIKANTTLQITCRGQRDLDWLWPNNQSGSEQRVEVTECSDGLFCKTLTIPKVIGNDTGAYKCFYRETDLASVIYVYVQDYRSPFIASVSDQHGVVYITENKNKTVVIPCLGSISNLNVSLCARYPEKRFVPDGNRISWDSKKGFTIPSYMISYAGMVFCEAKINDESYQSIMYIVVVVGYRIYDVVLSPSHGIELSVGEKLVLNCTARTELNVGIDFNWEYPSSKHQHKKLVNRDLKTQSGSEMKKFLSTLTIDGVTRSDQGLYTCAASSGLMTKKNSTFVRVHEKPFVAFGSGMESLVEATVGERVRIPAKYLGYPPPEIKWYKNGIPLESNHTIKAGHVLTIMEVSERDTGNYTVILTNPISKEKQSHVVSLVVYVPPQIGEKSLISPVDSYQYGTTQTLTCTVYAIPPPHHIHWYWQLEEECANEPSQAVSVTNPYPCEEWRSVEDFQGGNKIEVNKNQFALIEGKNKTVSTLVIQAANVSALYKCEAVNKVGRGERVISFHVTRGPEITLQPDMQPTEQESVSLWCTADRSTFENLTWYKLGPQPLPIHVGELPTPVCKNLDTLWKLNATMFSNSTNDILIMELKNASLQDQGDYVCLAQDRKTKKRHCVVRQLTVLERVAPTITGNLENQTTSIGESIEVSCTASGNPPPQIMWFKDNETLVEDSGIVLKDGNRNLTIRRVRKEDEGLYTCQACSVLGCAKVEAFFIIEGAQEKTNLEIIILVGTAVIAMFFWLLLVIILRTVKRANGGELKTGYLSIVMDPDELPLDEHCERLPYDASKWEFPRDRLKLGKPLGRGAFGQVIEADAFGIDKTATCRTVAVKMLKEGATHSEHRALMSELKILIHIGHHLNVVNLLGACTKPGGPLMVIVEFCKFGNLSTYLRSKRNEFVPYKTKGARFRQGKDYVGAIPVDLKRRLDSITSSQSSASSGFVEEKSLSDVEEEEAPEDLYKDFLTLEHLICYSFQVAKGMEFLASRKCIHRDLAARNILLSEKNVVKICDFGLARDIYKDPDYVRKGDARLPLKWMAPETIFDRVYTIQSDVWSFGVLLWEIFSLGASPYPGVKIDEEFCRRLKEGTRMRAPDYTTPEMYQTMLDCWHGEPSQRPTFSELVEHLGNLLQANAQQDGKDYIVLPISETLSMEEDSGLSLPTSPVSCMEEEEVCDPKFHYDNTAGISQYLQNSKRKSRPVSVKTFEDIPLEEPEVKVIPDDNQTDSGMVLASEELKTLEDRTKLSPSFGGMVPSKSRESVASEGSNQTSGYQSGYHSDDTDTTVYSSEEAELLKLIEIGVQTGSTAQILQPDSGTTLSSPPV

caALK6 = experiment: BMP reporter subtype analysis, caALK6; type: cell-based; details: C2C12BRA cells transfected with constitutively active ALK6
[10] = target: T1, human TGFβ type-I receptor activin receptor-like kinase 5 (Alk5/TGFβR1) (Homo sapiens, UniProt P36897); experiment: In vitro kinase assay ALK5; type: biochemical; details: purified human enzyme, 10 μM ATP
T1 sequence (P36897 34-503): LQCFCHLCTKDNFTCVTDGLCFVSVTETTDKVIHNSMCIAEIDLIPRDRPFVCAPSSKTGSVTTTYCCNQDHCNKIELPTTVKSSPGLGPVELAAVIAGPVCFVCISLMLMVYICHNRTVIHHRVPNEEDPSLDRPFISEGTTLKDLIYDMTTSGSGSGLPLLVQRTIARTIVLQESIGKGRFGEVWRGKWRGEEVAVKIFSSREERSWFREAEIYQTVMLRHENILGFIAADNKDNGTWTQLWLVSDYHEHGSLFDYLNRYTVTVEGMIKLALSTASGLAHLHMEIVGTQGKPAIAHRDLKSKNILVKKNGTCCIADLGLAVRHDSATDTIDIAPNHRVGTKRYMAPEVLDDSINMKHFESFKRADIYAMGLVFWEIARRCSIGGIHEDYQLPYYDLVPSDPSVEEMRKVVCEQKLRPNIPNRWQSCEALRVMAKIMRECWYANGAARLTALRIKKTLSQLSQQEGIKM

[11] = test system: Activin A-induced Smad2 phosphorylation; experiment: Western blot, Activin A-induced Smad2 phosphorylation in HEK293 cells; type: cell-based; details: Activin-A 40 ng/ml
In short: as §1

[12] = test system: VEGF-induced phosphorylation of AKT; experiment: Western blot, VEGF-stimulated Akt phosphorylation in BAEC; type: cell-based, bovine
In short: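 Bovine aortic endothelial cells were grown in DMEM with 10% FBS on 0.2% gelatin-coated dishes. Confluent cells were serum-starved for 18–24 hrs, treated with the test compound or DMSO for 30 min, then stimulated for 8 min with 50 ng/ml VEGF165. Lysates, prepared with protease and phosphatase inhibitors, were immunoblotted for p-AKT and total AKT with infrared-dye detection.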

[13] = test system: human umbilical vein endothelial cells (HUVEC); experiment: Endothelial tubule formation; type: cell-based; details: 15hr incubation
In short: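 HUVECs were maintained in EGM-2 on 0.2% gelatin-coated dishes. 1.5 ×10^4 cells were plated on wells pre-coated with extracellular matrix gel and treated with the test compound or DMSO. After 15 hr incubation, tubular network formation was examined by inverted light microscopy.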

**Q.** How did the “Dorsalization at 2 μM” value ([1]; 2 μM, administered at 3-hpf) turn out when `c1cc(-c2cnn3cc(-c4ccc(OCCN5CCCCC5)cc4)cnc23)ccn1` [DM, dorsomorphin, reference compound] was run?
**A.** Its value is “dorsalized zebrafish embryos”.

**Q.** And the “Effect on VEGF-stimulated Flk1 phosphorylation” value ([2]; 50ng/ml VEGF165)?
**A.** The value was “suppressed VEGF-dependent Flk1 phosphorylation in a dose-dependent manner”.

**Q.** And the “Effect on VEGF-stimulated Flk1 phosphorylation” value ([2]; 50ng/ml VEGF165, listed as dorsomorphin)?
**A.** The value was “inhibited the VEGF-stimulated Flk1 phosphorylation in a dose-dependent manner”.

**Q.** And the “Effect on ISV formation at 10 μM” value ([3]; administered at 12-hpf)?
**A.** Its value is “blocked intersomitic vessel (ISV) formation”.

**Q.** What about the “Effect on ISV formation at 10 μM” value ([3]; administered at 12-hpf, listed as dorsomorphin) of the same compound?
**A.** Its value is “completely inhibited ISV formation”.

**Q.** What about the “Early lethality at 20 μM” value (zebrafish embryos) of the same compound?
**A.** Its value is “substantial early lethality”.

**Q.** With `CC(C)Oc1ccc(-c2cnc3c(-c4ccnc5ccccc45)cnn3c2)cc1` [DMH1, 4-(6-(4-isopropoxyphenyl)pyrazolo[1,5-a]pyrimidin-3-yl)quinoline] as the compound, how does the “IC50 PDGFRβ” value [4] read?
**A.** Its value is “without any detectable inhibition”.

**Q.** What about the “IC50 AMPK” value [5] of the same compound?
**A.** The value was “without any detectable inhibition”.

**Q.** And the IC50 [6]?
**A.** The IC50 was ~100 nM.

**Q.** And the “Dorsalization at 0.2 μM” value ([1]; 0.2 μM, treated from 3-hpf)?
**A.** The value was “caused severe dorsalization”.

**Q.** What about the IC50 (caALK3) of the same compound?
**A.** The IC50 was < 500 nM.

**Q.** What about the “Effect on BMP-induced Smad1/5/8 activation” value [7] of the same compound?
**A.** Its value is “selectively inhibited the BMP-induced Smad1/5/8 activation; also recorded: blocked BMP4-induced Smad 1/5/8 phosphorylation”.

**Q.** And the “Effect on BMP4-induced p38 MAPK phosphorylation” value [8]?
**A.** The value was “no effect”.

**Q.** What about the “Effect on VEGF-stimulated Flk1 phosphorylation” value ([2]; 50ng/ml VEGF165) of the same compound?
**A.** The value was “no effect on VEGF-induced Flk1 phosphorylation”.

**Q.** What about the “Effect on ISV formation at 100 μM” value ([3]; 100 μM, treated from 12-hpf) of the same compound?
**A.** Its value is “no effect on ISV formation”.

**Q.** And the “Effect on ISV formation (words, no concentration given)” value ([3]; administered at 12-hpf)?
**A.** The value was “did not have any detectible effect on ISV formation”.

**Q.** And the IC50 [9]?
**A.** The IC50 was > 30000 nM.

**Q.** What about the “IC50 KDR (VEGFR2)” value ([9]; purified human enzyme, 10 μM ATP) of the same compound?
**A.** Its value is “without any detectable inhibition”.

**Q.** And the “Effect on signaling by caALK6” value (caALK6)?
**A.** Its value is “negligible effect on signaling by caALK6”.

**Q.** What about the “IC50 ALK5 (TGFβR-I)” value [10] of the same compound?
**A.** The value was “without any detectable inhibition”.

**Q.** What about the “Effect on Activin A-induced Smad2 phosphorylation” value [11] of the same compound?
**A.** Its value is “no effect”.

**Q.** How did the IC50 [6] turn out when `c1ccc2c(-c3cnn4cc(-c5ccc(OCCN6CCOCC6)cc5)cnc34)ccnc2c1` [DMH2, 4-(2-(4-(3-(quinolin-4-yl)pyrazolo[1,5-a]pyrimidin-6-yl)phenoxy)ethyl)morpholine] was run?
**A.** The IC50 was ~20 nM.

**Q.** And the “Dorsalization (EC100, μM)” value [1]?
**A.** Its value is ~0.1 µM.

**Q.** What about the “Effect on ISV formation (words, no concentration given)” value ([3]; administered at 12-hpf) of the same compound?
**A.** Its value is “did not have any detectible effect on ISV formation”.

**Q.** What about the “Nonspecific developmental effects” value (zebrafish embryos; at higher concentrations) of the same compound?
**A.** The value was “caused nonspecific developmental effects at higher concentrations”.

**Q.** `CN(C)CCCOc1ccc(-c2cnc3c(-c4ccnc5ccccc45)cnn3c2)cc1` [DMH3, N,N-dimethyl-3-(4-(3-(quinolin-4-yl)pyrazolo[1,5-a]pyrimidin-6-yl)phenoxy)propan-1-amine] was tested. Which IC50 [6] did it give?
**A.** The IC50 was ~7 nM.

**Q.** What about the “Dorsalization (EC100, μM)” value [1] of the same compound?
**A.** Its value is ~1 µM.

**Q.** What about the “Effect on ISV formation (words, no concentration given)” value ([3]; administered at 12-hpf) of the same compound?
**A.** Its value is “did not have any detectible effect on ISV formation”.

**Q.** `c1ccc(-c2cnn3cc(-c4ccc(OCCN5CCOCC5)cc4)cnc23)cc1` [DMH4, 4-(2-(4-(3-phenylpyrazolo[1,5-a]pyrimidin-6-yl)phenoxy)ethyl)morpholine] was tested. Which “Effect on dorsoventral axis at 50 μM” value ([1]; 50 μM, treated from 3-hpf) did it give?
**A.** The value was “no effect on dorsoventral axis”.

**Q.** And the “Effect on DV axis (words, no concentration given)” value ([1]; administered at 3-hpf)?
**A.** The value was “no discernable effect on DV axis”.

**Q.** What about the “Dorsalization (EC100, μM)” value [1] of the same compound?
**A.** Its value is “No (>50) μM”.

**Q.** And the “Effect on VEGF-stimulated Akt phosphorylation” value [12]?
**A.** The value was “effectively blocked VEGF-stimulated phosphorylation; also recorded: blocked VEGF-induced phosphorylation”.

**Q.** And the “Effect on VEGF-stimulated Flk1 phosphorylation” value ([2]; 50ng/ml VEGF165)?
**A.** Its value is “effectively blocked VEGF-stimulated phosphorylation; also recorded: blocked VEGF-induced phosphorylation”.

**Q.** What about the “Effect on ISV and SIV formation at 1 μM” value ([3]; 1 μM) of the same compound?
**A.** Its value is “disrupted both ISV and SIV formation”.

**Q.** And the “Effect on ISV formation (words, no concentration given)” value ([3]; administered at 12-hpf)?
**A.** Its value is “caused significant defects in the ISV and the subintestinal vessel (SIV)”.

**Q.** And the “Effect on tubular network formation at 1 μM” value [13]?
**A.** The value was “effectively blocked angiogenesis; also recorded: blocked VEGF-induced tubular network formation”.

**Q.** For `c1ccc2c(-c3cnn4cc(-c5ccc(N6CCNCC6)cc5)cnc34)ccnc2c1` [LDN-193189, reference compound], which “Dorsalization (EC100, μM)” value [1] is on record?
**A.** The value was 3 µM.

**Q.** And the “Effect on ISV formation at 20 μM” value ([3]; 20 μM, administered at 12-hpf)?
**A.** Its value is “significantly inhibited ISV formation”.

**Q.** What about the “Early lethality at 20 μM” value (zebrafish embryos) of the same compound?
**A.** The value was “substantial early lethality”.
